From PubChem BioAssay
Hits are enriched below; roughly 2.5% of the tested compounds scored in any of these assays.
N-glyco inh: N-linked glycosylation inhibition; D54 ERlucT glycosylation luciferase reporter, 24 h; percent of 100 nM tunicamycin response; reporter increase, % at 12.5 µM; 360,000 compounds, 0.23% hits; AID 588692;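 active = mean luciferase reporter signal, scaled so untreated is 0 and the glycosylation-blocking control 100, at or above a set limit in every replicate; inconclusive = mean reaches the limit but not every replicate does; inactive = mean below the limit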;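 also: luciferase carries N-glycosylation sites so blocking glycosylation raises the light; 0% = median of neutral control wells and 100% = median of 100 nM tunicamycin wells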
PAX8 reporter: lowers PAX8-driven luciferase in RMG-I cells; RMG-I TPO-luciferase reporter, SteadyGlo, 24 h; inhibition, % at 12.6 µM; 360,000 compounds, 1.2% hits; AID 652154;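 active = mean replicate inhibition at least 60% with every replicate also reaching 60%; inconclusive = only one of the two criteria is met; inactive = mean below 60% and not all replicates reaching 60%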;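 also: luciferase light reporting Pax8 driven TPO promoter activity; plate controls were median of neutral control wells for no effect and mitoxantrone controls for full effect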
FN deposition inh: fibronectin deposition inhibition; AH1F fibroblasts, Alexa488-fibronectin deposition fluorescence, overnight; 350,000 compounds, 0.086% hits; AID 743247; inhibition, % at 12.6 µM;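 active = mean inhibition across replicates of 30% or more, regardless of how many single replicates reach that level; inconclusive = mean under 30% yet at least half of replicates reach 30%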;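 also: positive control wells lacked labelled fibronectin entirely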
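Assay system: AH1F fibroblast monolayer, labelled fibronectin deposition. Amount: 10000 cells per well. Also added: labelled fibronectin 24 nM. Compound: single-point pinned compound. Incubation: cell attachment 1 h, compound and FN exposure overnight. Detection: fluorescence after three HBSS washes, excitation 485 nm, emission 525 nm. Read-out: inhibition of fibronectin deposition signal.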
EWS-Fli block: inhibitors of EWS/Fli oncoprotein transcriptional activity; A673 NR0B1-luciferase reporter, viability-normalised; inhibition, % at 12.6 µM; 350,000 compounds, 0.67% hits; AID 651661;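 active = mean inhibition of at least 50% after viability correction, with every replicate also passing that limit; inconclusive = mean reaches 50% but only one of two replicates passes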;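 also: firefly luciferase signal divided by Alamar Blue viability fluorescence both relative to DMSO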
HIV Env fusion: blocks HIV Env-driven cell-cell fusion; HeLa-JRFL Env/CEM21 cell fusion, luciferase; inhibition, % at 12.3 µM; 360,000 compounds, 1.1% hits;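 active = mean replicate inhibition score of at least 50 and every replicate individually at or above 50; inconclusive = only one of the two criteria met; inactive = mean below 50 and not all replicates reaching 50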;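 also: 0% = plate neutral controls and 100% = maraviroc near 300 nM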
AF4-AF9 inh: MLL-AF4/AF9 protein interaction inhibition. P42568. AlphaScreen, biotin-AF4 peptide binding to FLAG-AF9. inhibition, % at 10 µM. 350,000 compounds, 0.47% hits;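 active = every replicate reaching a set inhibition limit, whatever the replicate mean, cut at about 25% in these data; inconclusive = mean inhibition reaches that limit but some replicates miss it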;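 also: 0% = plate neutral control median and 100% = total signal loss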
Target sequence (P42568 whole entry, looked up): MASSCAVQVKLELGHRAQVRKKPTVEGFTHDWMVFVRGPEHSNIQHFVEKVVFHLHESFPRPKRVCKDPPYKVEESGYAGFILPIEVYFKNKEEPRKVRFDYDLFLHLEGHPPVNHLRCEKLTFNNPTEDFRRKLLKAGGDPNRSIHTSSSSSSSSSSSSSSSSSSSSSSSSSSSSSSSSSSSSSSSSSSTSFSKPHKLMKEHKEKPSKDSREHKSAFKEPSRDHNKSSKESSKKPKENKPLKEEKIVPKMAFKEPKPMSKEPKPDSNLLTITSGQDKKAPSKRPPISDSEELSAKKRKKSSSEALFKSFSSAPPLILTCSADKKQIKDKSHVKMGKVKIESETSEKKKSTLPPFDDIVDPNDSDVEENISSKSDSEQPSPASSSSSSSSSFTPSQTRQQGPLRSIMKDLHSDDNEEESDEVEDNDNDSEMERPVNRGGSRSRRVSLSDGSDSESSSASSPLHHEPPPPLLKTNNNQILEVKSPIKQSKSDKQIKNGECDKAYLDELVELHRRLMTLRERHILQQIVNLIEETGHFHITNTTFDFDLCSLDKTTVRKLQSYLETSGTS
* hit, by the source's call; ? = inconclusive; . = not tested or not shown; [ ] = remark or other dose.

SMILES | N-glyco inh | PAX8 reporter | FN deposition inh | EWS-Fli block | HIV Env fusion | AF4-AF9 inh
O=C(NCC1CCCO1)C(=O)NCC(c1ccco1)N1CCN(c2ccccc2)CC1 (stereo not given) | -0.6 | 151.4* | 5.7 | -7.9 | . | -2.7
O=C(COC(=O)/C=C/c1ccc(Cl)cc1)NCCC1=CCCCC1 | 2.1 | 6.4 | 31.6* | . | -8.2 | .
Cc1ccc(S(=O)(=O)NCc2ccc(C(=O)N3CCN(c4ccc([N+](=O)[O-])cc4)CC3)cc2)cc1 | -10.0 | 88.4* | -1.3 | 20.7 | 30.3 | -3.9
CCC(=O)N1C[C@H](C)[C@@H](OC)CN(C)C(=O)c2ccc(NC(=O)Nc3ccc(Cl)cc3)cc2OC[C@@H]1C | . | . | 5.7 | 53.3* | . | 4.4
CN(Cc1ccco1)c1ncnc2ccc(-c3ccc4c(ccn4C)c3)cc12 | 13.9 | 15.9 | -0.8 | 67.0* | -86.1 | 6.0
CC1CC(C)C(=O)C(C(CC2CC(=O)NC(=O)C2)OC(=O)CC(=O)c2ccccc2)C1 (stereo not given) | -19.1 | 84.5* | 5.9 | 1.5 | ? | -49.8
C[C@@H]1CN([C@H](C)CO)C(=O)c2c(c3ccccc3n2C)-c2ccccc2CO[C@@H]1CN(C)C | . | 88.3* | -15.5 | 8.5 | -3.8[16.7 µM] | -2.6
CN1C(=O)c2cc(NC(=O)c3cscn3)ccc2OC[C@@H]2O[C@@H](CC(=O)NCc3ccc(Cl)c(Cl)c3)CC[C@H]21 | . | -2.4 | -9.0 | -5.4 | 57.2*[16.7 µM] | -0.2
CC(C)(C)c1ccc(C(=O)Nc2sc3c(c2C(=O)O)CCC3)cc1 | -3.6 | 80.2* | -7.5 | 23.3 | 80.9* | -1.2
O=C(Cc1ccccn1)N[C@H]1CC[C@H](CCn2cc(-c3ccccc3)nn2)O[C@@H]1CO | . | 78.8* | . | -5.8 | -0.6[16.7 µM] | 2.1
O=C(Cc1ccccn1)N[C@@H]1CC[C@H](CCn2cc(-c3ccccc3)nn2)O[C@@H]1CO | . | 4.0 | . | 1.4 | 11.7[16.7 µM] | 2.1
COc1ccc(N(C(=O)CCl)C(C(=O)NCCc2ccccc2)c2cccs2)cc1Cl (stereo not given) | -0.3 | 104.2* | 33.6* | 68.4* | 41.6 | 6.0
O=C(C[C@H]1CC[C@@H]2[C@H](COC[C@@H](O)CN2Cc2cccc(C(F)(F)F)c2)O1)NCc1ccc(F)cc1 | . | 12.3 | -8.0 | 20.5 | . | -0.6
O=C(CCS(=O)(=O)c1ccccc1)Nc1nc2c(s1)COc1ccccc1-2 | -6.8 | 69.5* | 7.0 | -20.1 | 14.3 | 3.5
COCC(=O)N(C)C[C@@H]1Oc2cc(-c3ccncc3)ccc2S(=O)(=O)N([C@H](C)CO)C[C@@H]1C | . | . | -6.5 | -2.6 | -16.8[16.7 µM] | -5.8
O=C(CC(F)(F)F)N1C[C@@H]2[C@H](c3ccccc31)[C@H](CO)N2CC1CCCCC1 | . | 16.1 | . | 10.4 | . | -0.9
COc1ccc(C=CC(=O)c2ccc([N+](=O)[O-])cc2)cc1 | -2.9 | -20.2 | 17.6 | -8.6 | 6.0 | -0.4
O=C(/C=C/c1ccc([N+](=O)[O-])s1)N1CCCCC1 | 39.4* | 37.3 | . | 13.1 | -24.8 | -4.8
CCNC(=O)C[C@H]1CC[C@@H]2[C@@H](COc3ccc(NC(=O)Nc4ccccc4F)cc3C(=O)N2C)O1 | . | 9.5 | -10.1 | -6.9 | 13.7[16.7 µM] | -0.7
O=C1NN=C2CCCCCCCCCCC12 (stereo not given) | 0.1 | -0.6 | . | 1.6 | 58.2* | -2.3
CC1(C)CC2CC(C)(CN2S(=O)(=O)c2cccc(C(=O)OCC(=O)NC(N)=O)c2)C1 (stereo not given) | -3.2 | -14.0 | 2.8 | 4.8 | 91.3* | 0.5
O=C(NC1CCC1)[C@@H]1[C@@H](CO)[C@@H]2Cn3c(ccc(-c4ccccc4F)c3=O)[C@@H]2N1Cc1ccncc1 | . | 6.2 | . | -4.3 | . | 0.8
COc1ccccc1CNC(=O)CC1C(=O)NCCN1C1Cc2ccccc2C1 (stereo not given) | 0.2 | 17.8 | 3.9 | 1.7 | 8.5 | 3.4
O=C(/C=C/c1ccc([N+](=O)[O-])cc1)Nc1cccc(C(=O)Nc2ccccc2C(=O)O)c1 | -1.0 | -3.2 | -5.3 | 1.3 | 5.0 | 2.3
CC(C)(C)n1nnnc1C(c1cccs1)N(Cc1cccnc1)Cc1ccco1 (stereo not given) | -1.3 | -15.5 | . | . | 52.7* | .
SMILES | N-glyco inh | PAX8 reporter | FN deposition inh | EWS-Fli block | HIV Env fusion | AF4-AF9 inh
COc1cccc(/C=C2\SC(=S)N(CC3CCCO3)C2=O)c1 (stereo not given) | -6.2 | 47.5 | -9.5 | -28.1 | . | 31.7*
O=C(C1CCC(CNc2c(N3CCCCC3)c(=O)c2=O)CC1)N1CCCCC1 (stereo not given) | 0.8 | -5.6 | -6.4 | -6.2 | 7.4 | -15.8
O=S(=O)(c1ccc2c(c1)C(=NO)c1cc(S(=O)(=O)N3CCCCC3)ccc1-2)N1CCCCC1 | -13.6 | 108.6* | 2.4 | . | 125.5* | .
C[C@@H]1CN([C@@H](C)CO)C(=O)c2cccc(NC(=O)CCCCCC(=O)Nc3ccccc3N)c2O[C@H]1CN(C)C(=O)Nc1ccc(F)cc1 | . | -1.8 | . | -1.0 | . | 0.0
CC1=Nc2ccccc2N=C(NC(=O)c2ccccc2)C1c1ccc(Cl)cc1 (stereo not given) | 1.5 | -9.1 | -6.1 | -5.2 | 69.4* | -1.4
Cc1cccc(NC(=O)c2ccc([N+](=O)[O-])o2)c1C | 11.0 | ? | 15.1 | 18.7 | 15.3 | 3.6
C[C@@]12C(=O)N(c3cccc(Cl)c3)C(=O)N1[C@H](c1ccc(Cl)cc1)[C@@H]1C(=O)N(C3CCCCC3)C(=O)[C@@H]12 | 0.6 | 11.5 | -6.8 | 13.7 | 102.8* | 1.8
C[C@H]1CN([C@@H](C)CO)C(=O)c2cc(NC(=O)NC3CCCCC3)ccc2O[C@@H]1CN(C)Cc1ccc(C(F)(F)F)cc1 | . | . | . | -5.0 | . | -0.4
C[C@H](CO)N1C[C@H](C)[C@H](CN(C)Cc2ccccc2)Oc2ncc(C3=CCCC3)cc2C1=O | . | . | -7.3 | -5.1 | -2.9[16.7 µM] | 0.1
C[C@@H]1CN([C@H](C)CO)S(=O)(=O)c2ccc(-c3ccccc3)cc2O[C@@H]1CN(C)C(=O)C1CCCCC1 | . | . | . | 6.7 | 34.5[16.7 µM] | 4.3
O=C(NCc1ccc(F)cc1)[C@H]1[C@H](CO)[C@H]2Cn3c(cccc3=O)[C@@H]1N2 | . | -2.2 | . | 8.6 | . | -2.2
O=C(C[C@@H]1CC[C@H]2[C@@H](COC[C@@H](O)CN2Cc2cccc(F)c2)O1)NCC1CCCCC1 | . | 107.4* | -12.4 | 0.1 | . | 0.2
CCCN(C)C[C@@H]1OCCCC[C@@H](C)Oc2ccc(NS(=O)(=O)c3ccccc3)cc2C(=O)N([C@H](C)CO)C[C@@H]1C | . | -9.3 | -4.1 | 7.7 | 2.6[16.7 µM] | 0.8
O=C(/C=C/c1ccccc1)Nc1cccc(C(=O)O)c1 | -10.3 | 96.1* | 2.2 | 86.1* | 78.2* | -1.3
O=[N+]([O-])c1ccc(N/N=C/c2sc(N3CCOCC3)nc2-c2ccccc2)c(S(=O)(=O)Nc2ccc(Cl)cc2)c1 | -17.1 | 102.2* | -4.4 | 38.0 | 17.0 | 3.5
COc1cccc(S(=O)(=O)N(C)C[C@H]2OCc3ccccc3-c3c(n(C)c4ccccc34)C(=O)N([C@H](C)CO)C[C@@H]2C)c1 | . | 65.7* | 2.0 | 21.3 | 38.4[16.7 µM] | 6.2
